Experimental data from ChEMBL document CHEMBL3352121, “Modulation of Activity Profiles for Largazole-Based HDAC Inhibitors through Alteration of Prodrug Properties” (ACS Med Chem Lett, 2014).
Activity calls are given as the source filed them. The calls are words filed in the database; no cut-off is given here.

Key:
[1] = target: Histone deacetylase 1 (Homo sapiens, UniProt Q13547); assay: Inhibition of HDAC1 (unknown origin) incubated for 30 mins in presence of BSA and DTT by fluorescence assay
Histone deacetylase 1, sequence (Q13547 whole entry): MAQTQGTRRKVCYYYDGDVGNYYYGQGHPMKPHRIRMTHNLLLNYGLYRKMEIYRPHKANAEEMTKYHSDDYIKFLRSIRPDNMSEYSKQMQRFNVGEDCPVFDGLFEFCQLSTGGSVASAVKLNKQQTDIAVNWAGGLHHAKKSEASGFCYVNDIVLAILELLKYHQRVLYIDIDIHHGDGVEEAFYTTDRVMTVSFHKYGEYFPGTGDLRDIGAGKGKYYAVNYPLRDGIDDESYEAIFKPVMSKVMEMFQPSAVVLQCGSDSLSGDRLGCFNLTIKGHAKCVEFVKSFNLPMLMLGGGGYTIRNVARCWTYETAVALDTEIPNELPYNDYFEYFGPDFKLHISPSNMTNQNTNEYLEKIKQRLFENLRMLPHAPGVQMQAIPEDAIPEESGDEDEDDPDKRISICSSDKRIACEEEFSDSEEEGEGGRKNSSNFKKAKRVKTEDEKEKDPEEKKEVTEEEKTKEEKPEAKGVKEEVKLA

[2] = target: Histone deacetylase 2 (Homo sapiens, UniProt Q92769); assay: Inhibition of HDAC2 (unknown origin) incubated for 30 mins in presence of BSA and DTT by fluorescence assay
Histone deacetylase 2, sequence (Q92769 whole entry): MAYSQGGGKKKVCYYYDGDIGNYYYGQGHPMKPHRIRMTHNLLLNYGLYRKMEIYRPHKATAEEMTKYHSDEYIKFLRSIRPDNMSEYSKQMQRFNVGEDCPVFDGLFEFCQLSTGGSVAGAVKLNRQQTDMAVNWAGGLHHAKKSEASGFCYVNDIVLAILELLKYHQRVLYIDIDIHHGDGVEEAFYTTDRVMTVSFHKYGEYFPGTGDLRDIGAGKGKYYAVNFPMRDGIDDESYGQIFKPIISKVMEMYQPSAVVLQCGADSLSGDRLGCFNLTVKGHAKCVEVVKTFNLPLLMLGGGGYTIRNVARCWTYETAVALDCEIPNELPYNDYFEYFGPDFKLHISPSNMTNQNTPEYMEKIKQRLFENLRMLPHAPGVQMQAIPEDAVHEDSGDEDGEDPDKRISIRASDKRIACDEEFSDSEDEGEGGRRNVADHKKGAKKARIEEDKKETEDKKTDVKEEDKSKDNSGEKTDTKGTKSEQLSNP

[3] = test system: HCT-116; assay: In vivo inhibition of HDAC in tumor of human HCT116 cells xenografted nu/nu mouse assessed as increase in histone hyperacetylation at 50 mg/kg, ip after 4 to 24 hrs by immunoblotting method; type: functional, organism-based; set-up: dose 50 mg/kg
Outline: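 HCT116 xenograft mice were dosed intraperitoneally at 10 or 50 mg/kg. Tumors were excised after 4, 12 and 24 h, n = 2. Histone hyperacetylation in tumor tissue was assessed by immunoblotting.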

[4] = test system: HCT-116; assay: In vivo inhibition of HDAC in tumor of human HCT116 cells xenografted nu/nu mouse assessed as increase in histone hyperacetylation at 50 mg/kg, ip after 12 hrs by immunoblotting method; type: functional, organism-based; set-up: dose 50 mg/kg
Outline: (§1)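 Mice bearing HCT116 xenografts were dosed intraperitoneally at 10 or 50 mg/kg, or orally at 50 mg/kg. Tumors were excised at 4, 12 and 24 h. Histone hyperacetylation in the tumors was assessed by immunoblot, n = 2.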

[5] = Drug metabolism in tumor of human HCT116 cells xenografted nu/nu mouse assessed as time for maximum largazole thiol level at 10 mg/kg, ip by HPLC-MS method; type: ADME, organism-based, Neoplasm, HCT-116; set-up: dose 10 mg/kg, route intraperitoneal; settings: in vivo
[6] = Drug metabolism in tumor of human HCT116 cells xenografted nu/nu mouse assessed as time for maximum largazole thiol level at 50 mg/kg, ip by HPLC-MS method; type: ADME, organism-based, Neoplasm, HCT-116; set-up: dose 50 mg/kg, route intraperitoneal; settings: in vivo
[7] = test system: HCT-116; assay: In vivo inhibition of HDAC in tumor of human HCT116 cells xenografted nu/nu mouse assessed as increase in histone hyperacetylation at 50 mg/kg, po after 4 to 12 hrs by immunoblotting method; type: functional, organism-based; set-up: dose 50 mg/kg; outline: as §1
[8] = Drug metabolism in human HCT116 cells protein lysate solution assessed as largazole thiol formation at 25 ug/mL after 1 hr by HPLC-MS method; type: ADME, cell-based; settings: hct-116, 1 h
[9] = test system: Serum; assay: Drug metabolism in mouse serum assessed as largazole thiol formation after 0.25 to 1440 mins by HPLC-MS method; type: ADME, cell-free
[10] = test system: HCT-116; assay: In vivo inhibition of HDAC in tumor of human HCT116 cells xenografted nu/nu mouse assessed as increase in histone hyperacetylation at 10 mg/kg, ip after 4 to 12 hrs by immunoblotting method; type: functional, organism-based; set-up: dose 10 mg/kg; outline: as §1
[11] = Drug metabolism in tumor of human HCT116 cells xenografted nu/nu mouse assessed largazole thiol formation at 50 mg/kg, po by HPLC-MS method; settings: in vivo

| SMILES | IC50 [1] [nM] | IC50 [2] [nM] | inhibition [3] | inhibition [4] | Tmax [5] [h] | Tmax [6] [h] | inhibition [7] | Drug metabolism [8] | Drug metabolism [9] | inhibition [10] | Drug metabolism [11] |
| --- | --- | --- | --- | --- | --- | --- | --- | --- | --- | --- | --- |
| CC(C)[C@@H]1NC(=O)[C@]2(C)CSC(=N2)c2csc(n2)CNC(=O)C[C@@H](/C=C/CCSSC[C@H](NC(=O)OC(C)(C)C)C(=O)OC(C)(C)C)OC1=O | 0.4 | 0.9 |  |  |  |  |  |  |  |  |  |
| CC(C)[C@@H]1NC(=O)[C@]2(C)CSC(=N2)c2csc(n2)CNC(=O)C[C@@H](/C=C/CCSSCC/C=C/[C@@H]2CC(=O)NCc3nc(cs3)C3=N[C@@](C)(CS3)C(=O)N[C@@H](C(C)C)C(=O)O2)OC1=O | 0.3 | 0.5 | Active | inactive | 4 | 4 | inactive | metabolite_detected | metabolite_notdetected | Active | metabolite_notdetected |
